Measured values: ChEMBL document CHEMBL1123840, “Synthesis and evaluation of melphalan-containing N,N-dialkylenkephalin analogues as irreversible antagonists of the delta opioid receptor” (J Med Chem, 1987)
Values joined by “and” are separate entries in the source; they are usually repeats but may differ in a detail not shown here. Equal values may be shown once. Square brackets hold non-standard residues; d marks the D form. Peptide text beside a SMILES is read from it. * marks the point of attachment. ξ: configuration not given here. Tyr(Nα,Nα-Bn2) = O=C([C@H](Cc1ccc(O)cc1)N(Cc1ccccc1)Cc1ccccc1)*; Phe(4-N(CH2CH2Cl)2) = N[C@@H](Cc1ccc(N(CCCl)CCCl)cc1)C(=O)O; Tyr(Nα,Nα-allyl2) = C=CCN(CC=C)[C@@H](Cc1ccc(O)cc1)C(=O)*; ξPhe(4-N(CH2CH2Cl)2) = NC(Cc1ccc(N(CCCl)CCCl)cc1)C(=O)O; X1 = O=C(C(Cc1ccc(O)cc1)N(Cc1ccccc1)Cc1ccccc1)*; ξL = CC(C)CC(N)C(=O)O; Aib = CC(C)(N)C(=O)O

Experiments:
[1] = species on record: Mus musculus; experiment: Ratio of IC50 of DADLE (agonist) expossed to the compound for 10 min and then washed 30 times to Ratio of IC50 of morphine (agonist) prior to exposure to compound; assay type: functional
Procedure, shortened: (§1)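 Irreversible antagonism was measured in isolated tissue. The tissue was exposed to the compound for 10 min (30 min in some cases), then washed 30 times with fresh buffer to remove non-covalently bound ligand. Agonist IC50 was then redetermined. The ratio is this post-wash IC50 over the agonist IC50 in the same tissue before exposure. Mean ± SEM, n = 3 unless otherwise noted.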

[2] = molecular target: T1, Opioid receptors; mu/kappa/delta (Homo sapiens) (UniProt P41145+P41143+P35372); experiment: (§2) Reversible opioid agonist activity in the electrically stimulated guinea pig ileum(GPI) at 1 uM concentration (Exp 1); assay type: functional, tissue-based; conditions: Cavia porcellus, target entry is the homologue from another species
[3] = molecular target: Mu-type opioid receptor (Mus musculus) (UniProt P42866); experiment: Ratio of IC50 of […] (agonist) after 10 min of incubation along with compound (antagonist) and IC50 of agonist in absence of compound for Opioid receptor mu 1 at 1 uM in MVD assay; assay type: functional
Procedure, shortened: (§3)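 Reversible antagonism was measured in electrically stimulated isolated tissue (MVD or GPI) with the antagonist present. Agonists were morphine (μ), ethylketazocine (κ) and DADLE (δ). The value is the agonist IC50 with antagonist divided by the IC50 without it, i.e. the fold rightward shift of the agonist dose-response curve. Mean ± SEM, n = 3 unless otherwise noted.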

[4] = molecular target: Delta-type opioid receptor (Mus musculus) (UniProt P32300); experiment: Ratio of IC50 of DADLE (agonist) after 10 min of incubation along with compound (antagonist) and IC50 of agonist in the absence of compound for Opioid receptor delta 1 at 10 uM in MVD assay; assay type: functional; procedure, shortened: as §3
[5] = molecular target: Kappa-type opioid receptor (Cavia porcellus) (UniProt P41144); experiment: Ratio of IC50 of ethylketazocine (agonist) after 10 min of incubation along with compound (antagonist) and IC50 of agonist in absence of compound for Opioid receptor kappa 1 at 1 uM in GPI assay; assay type: functional; procedure, shortened: as §3
[6] = molecular target: Delta-type opioid receptor (Mus musculus) (UniProt P32300); experiment: Ratio of IC50 of DADLE (agonist) after 10 min of incubation along with compound (antagonist) and IC50 of agonist in the absence of compound for Opioid receptor delta 1 at 1 uM in MVD assay; assay type: functional; procedure, shortened: as §3
[7] = molecular target: Mu-type opioid receptor (Cavia porcellus) (UniProt P97266); experiment: Ratio of IC50 of […] (agonist) after 10 min of incubation along with compound (antagonist) and IC50 of agonist in absence of compound for Opioid receptor mu 1 at 1 uM in GPI assay; assay type: functional; procedure, shortened: as §3
[8] = molecular target: T2, Opioid receptor (Mus musculus) (UniProt P42866+P32300+P33534); experiment: (§4) Reversible opioid agonist activity in the electrically stimulated mouse vas deferens(MVD) at 1 uM concentration; assay type: functional
[9] = molecular target: T2, Opioid receptor (Mus musculus); experiment: Reversible opioid agonist activity in the electrically stimulated mouse vas deferens(MVD) at 10 uM of concentration; assay type: functional
[10] = molecular target: T1, Opioid receptors; mu/kappa/delta (Homo sapiens); experiment: (§5) Reversible opioid agonist activity in the electrically stimulated guinea pig ileum(GPI) at 1 uM concentration (Exp 2); assay type: functional, tissue-based; conditions: Cavia porcellus, target entry is the homologue from another species
[11] = species on record: Mus musculus; experiment: Ratio of IC50 of morphine (agonist) expossed to the compound for 10 min and then washed 30 times to Ratio of IC50 of morphine (agonist) prior to exposure to compound; assay type: functional; procedure, shortened: as §1
[12] = species on record: Cavia porcellus; experiment: as §5; assay type: functional
[13] = molecular target: Kappa-type opioid receptor (Cavia porcellus) (UniProt P41144); experiment: Ratio of IC50 of ethylketazocine (agonist) after 10 min of incubation along with compound (antagonist) and IC50 of agonist in absence of compound for kappa opioid receptor at 1 uM in GPI assay (Exp 1); assay type: functional; procedure, shortened: as §3
[14] = species on record: Cavia porcellus; experiment: as §2; assay type: functional
[15] = molecular target: Mu-type opioid receptor (Cavia porcellus) (UniProt P97266); experiment: Ratio of IC50 of […] (agonist) after 10 min of incubation along with compound (antagonist) and IC50 of agonist in absence of compound for mu opioid receptor at 1 uM in GPI assay (Exp 2); assay type: functional; procedure, shortened: as §3
[16] = molecular target: Delta-type opioid receptor (Mus musculus) (UniProt P32300); experiment: Ratio of IC50 of DADLE (agonist) after 10 min of incubation along with compound (antagonist) and IC50 of agonist in the absence of compound for delta opioid receptor at 1 uM in MVD assay; assay type: functional; procedure, shortened: as §3
[17] = species on record: Mus musculus; experiment: as §4; assay type: functional
[18] = species on record: Cavia porcellus; experiment: Reversible opioid antagonist activity in the electrically stimulated guinea pig ileum(GPI). Antagonist activity was evaluated with morphine at 0.02 uM concentration (Exp 2); assay type: functional
[19] = molecular target: Mu-type opioid receptor (Homo sapiens) (UniProt P35372); experiment: Ratio of IC50 of […] (agonist) after 10 min of incubation along with compound (antagonist) and IC50 of agonist in absence of compound for mu opioid receptor at 1 uM in MVD assay; assay type: functional; conditions: Mus musculus; procedure, shortened: as §3
[20] = molecular target: Mu-type opioid receptor (Cavia porcellus) (UniProt P97266); conditions: 1 uM
[21] = species on record: Cavia porcellus; experiment: Reversible opioid agonist activity in the electrically stimulated guinea pig ileum(GPI) at 1 uM concentration (Experiment 1)
[22] = species on record: Cavia porcellus; experiment: Reversible opioid agonist activity in the electrically stimulated guinea pig ileum(GPI) at 1 uM concentration (Experiment 2)
[23] = molecular target: Mu-type opioid receptor (Mus musculus) (UniProt P42866); conditions: 10 uM
[24] = molecular target: Mu-type opioid receptor (Cavia porcellus) (UniProt P97266); conditions: 1 uM; remark: listed apart in the source
[25] = molecular target: Kappa-type opioid receptor (Cavia porcellus) (UniProt P41144); experiment: Ratio of IC50 of ethylketazocine (agonist) after 10 min of incubation along with compound (antagonist) and IC50 of agonist in absence of compound for Opioid receptor kappa 1 at 1 uM in GPI assay (Exp 2); assay type: functional; procedure, shortened: as §3
[26] = molecular target: T1, Opioid receptors; mu/kappa/delta (Homo sapiens); conditions: Cavia porcellus; Ileum; 1 uM
[27] = molecular target: Kappa-type opioid receptor (Cavia porcellus) (UniProt P41144); experiment: Ratio of IC50 of ethylketazocine (agonist) after 10 min of incubation along with compound (antagonist) and IC50 of agonist in absence of compound for Opioid receptor kappa 1 at 1 uM in GPI assay (Exp 1); assay type: functional; procedure, shortened: as §3
[28] = molecular target: Mu-type opioid receptor (Cavia porcellus) (UniProt P97266); conditions: 1 uM; remark: listed apart in the source

Chain of Mu-type opioid receptor (Mus musculus) (P42866 whole entry): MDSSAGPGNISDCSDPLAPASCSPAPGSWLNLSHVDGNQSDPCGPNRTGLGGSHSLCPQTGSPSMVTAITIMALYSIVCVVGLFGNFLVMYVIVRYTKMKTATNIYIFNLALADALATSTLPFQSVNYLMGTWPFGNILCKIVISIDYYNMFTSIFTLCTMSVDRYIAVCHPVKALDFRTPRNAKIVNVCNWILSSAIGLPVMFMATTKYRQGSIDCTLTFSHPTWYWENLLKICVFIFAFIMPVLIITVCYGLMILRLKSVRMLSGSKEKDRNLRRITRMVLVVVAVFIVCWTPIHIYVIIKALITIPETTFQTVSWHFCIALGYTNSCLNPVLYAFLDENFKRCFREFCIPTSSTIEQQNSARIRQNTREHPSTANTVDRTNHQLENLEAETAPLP
Chain of Delta-type opioid receptor (Mus musculus) (P32300 whole entry): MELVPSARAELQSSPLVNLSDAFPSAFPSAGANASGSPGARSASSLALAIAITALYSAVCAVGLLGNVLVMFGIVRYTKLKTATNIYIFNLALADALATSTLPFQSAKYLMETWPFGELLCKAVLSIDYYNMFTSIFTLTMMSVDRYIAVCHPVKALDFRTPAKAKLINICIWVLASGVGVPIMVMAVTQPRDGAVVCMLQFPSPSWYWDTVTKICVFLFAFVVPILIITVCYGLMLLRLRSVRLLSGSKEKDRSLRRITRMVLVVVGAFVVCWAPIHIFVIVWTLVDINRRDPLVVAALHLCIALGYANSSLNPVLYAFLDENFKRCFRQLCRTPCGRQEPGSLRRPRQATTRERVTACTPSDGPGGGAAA
T2 sequence (P32300 whole entry, looked up): as the sequence (P32300 whole entry) above
T2 sequence (P33534 whole entry, looked up): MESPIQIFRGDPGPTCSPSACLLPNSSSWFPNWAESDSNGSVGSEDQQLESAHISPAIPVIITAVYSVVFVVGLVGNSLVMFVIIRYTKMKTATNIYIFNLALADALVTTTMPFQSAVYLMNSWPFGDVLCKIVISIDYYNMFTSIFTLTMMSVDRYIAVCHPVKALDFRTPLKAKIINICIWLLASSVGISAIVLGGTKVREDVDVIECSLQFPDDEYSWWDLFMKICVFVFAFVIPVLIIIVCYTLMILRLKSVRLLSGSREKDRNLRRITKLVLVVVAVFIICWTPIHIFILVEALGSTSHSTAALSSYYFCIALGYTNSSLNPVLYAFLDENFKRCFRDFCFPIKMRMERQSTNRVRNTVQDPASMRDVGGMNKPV
T2 sequence (P42866 whole entry, looked up): as the sequence (P42866 whole entry) above
T1 sequence (P35372 whole entry, looked up): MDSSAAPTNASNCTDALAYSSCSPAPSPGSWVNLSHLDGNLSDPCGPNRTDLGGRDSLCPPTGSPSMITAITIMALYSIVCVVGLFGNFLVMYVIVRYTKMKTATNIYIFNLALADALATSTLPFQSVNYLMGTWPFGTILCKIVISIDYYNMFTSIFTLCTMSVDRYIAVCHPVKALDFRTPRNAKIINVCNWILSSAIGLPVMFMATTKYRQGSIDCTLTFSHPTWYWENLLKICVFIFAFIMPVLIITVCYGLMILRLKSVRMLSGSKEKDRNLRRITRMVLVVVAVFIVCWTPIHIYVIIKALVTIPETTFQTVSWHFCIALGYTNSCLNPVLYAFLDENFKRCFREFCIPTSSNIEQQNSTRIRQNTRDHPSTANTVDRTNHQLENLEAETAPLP
T1 sequence (P41143 whole entry, looked up): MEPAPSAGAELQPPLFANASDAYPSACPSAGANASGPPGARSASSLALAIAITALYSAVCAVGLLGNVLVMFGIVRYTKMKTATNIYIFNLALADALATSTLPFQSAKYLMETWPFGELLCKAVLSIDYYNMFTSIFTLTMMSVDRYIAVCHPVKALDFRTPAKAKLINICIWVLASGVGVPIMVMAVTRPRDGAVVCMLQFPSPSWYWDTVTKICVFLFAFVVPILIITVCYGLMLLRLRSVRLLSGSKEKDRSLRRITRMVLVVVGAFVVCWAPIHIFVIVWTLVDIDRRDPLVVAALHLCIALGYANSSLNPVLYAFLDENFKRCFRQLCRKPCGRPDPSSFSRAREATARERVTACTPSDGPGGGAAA
T1 sequence (P41145 whole entry, looked up): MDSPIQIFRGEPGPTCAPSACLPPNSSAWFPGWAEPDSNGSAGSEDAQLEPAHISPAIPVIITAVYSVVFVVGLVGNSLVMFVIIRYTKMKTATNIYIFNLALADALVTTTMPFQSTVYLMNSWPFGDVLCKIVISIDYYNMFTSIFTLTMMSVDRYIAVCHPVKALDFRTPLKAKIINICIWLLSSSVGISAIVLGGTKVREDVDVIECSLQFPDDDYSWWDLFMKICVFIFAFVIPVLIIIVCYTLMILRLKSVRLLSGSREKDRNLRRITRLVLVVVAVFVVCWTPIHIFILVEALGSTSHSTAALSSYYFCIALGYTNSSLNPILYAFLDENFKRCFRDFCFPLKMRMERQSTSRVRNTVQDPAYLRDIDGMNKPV
Chain of Kappa-type opioid receptor (Cavia porcellus) (P41144 whole entry): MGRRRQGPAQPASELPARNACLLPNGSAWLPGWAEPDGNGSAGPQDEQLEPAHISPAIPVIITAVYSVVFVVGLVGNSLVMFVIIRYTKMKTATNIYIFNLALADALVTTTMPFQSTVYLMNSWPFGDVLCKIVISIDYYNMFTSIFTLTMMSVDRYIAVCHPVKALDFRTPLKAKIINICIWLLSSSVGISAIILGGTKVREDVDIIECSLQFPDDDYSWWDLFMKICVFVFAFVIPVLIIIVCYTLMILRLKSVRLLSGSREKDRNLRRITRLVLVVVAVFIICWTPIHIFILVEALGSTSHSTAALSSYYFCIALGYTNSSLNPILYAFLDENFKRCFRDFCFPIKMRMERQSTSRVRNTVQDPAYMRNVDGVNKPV
Chain of Mu-type opioid receptor (Cavia porcellus) (P97266 whole entry): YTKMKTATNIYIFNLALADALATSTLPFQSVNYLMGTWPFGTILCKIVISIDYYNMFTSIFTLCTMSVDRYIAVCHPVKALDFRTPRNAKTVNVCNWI
Chain of Mu-type opioid receptor (Homo sapiens) (P35372 whole entry): as the sequence (P35372 whole entry, looked up) above

SMILES	IC50 ratio [1]	IC50 ratio [3]	IC50 ratio [4]	IC50 ratio [6]	inhibition [8] [%]	inhibition [9] [%]	inhibition [10] [%]	IC50 ratio [11]	IC50 ratio [15]	IC50 ratio [16]	inhibition at 1 µM [17] [%]	IC50 ratio [19]	further results
C=CCN(CC=C)[C@@H](Cc1ccc(O)cc1)C(=O)NC(C)(C)C(=O)NC(C)(C)C(=O)N[C@@H](Cc1ccccc1)C(=O)N[C@@H](CC(C)C)C(=O)O ({Tyr(Nα,Nα-allyl2)}-[Aib][Aib]FL-OH)	5.5	0.8	147	15.6	8.4	15.8	37.8	0.8	–	–	–	–	inhibition [2]: 16.2%; IC50 ratio [5]: 0.7 and 0.9; IC50 ratio [7]: 0.5 and 0.6
CC(C)C[C@H](NC(=O)[C@H](Cc1ccccc1)NC(=O)C(C)(C)NC(=O)C(C)(C)NC(=O)[C@H](Cc1ccc(O)cc1)N(Cc1ccccc1)Cc1ccccc1)C(=O)O ({Tyr(Nα,Nα-Bn2)}-[Aib][Aib]FL-OH)	–	–	–	–	–	–	–	–	0.7	5.6	25.7	1	IC50 [12]: 300 nM; IC50 ratio [13]: 1; inhibition at 1 µM [14]: 68.7%; IC50 ratio [18]: 1.3
C=CCN(CC=C)[C@@H](Cc1ccc(O)cc1)C(=O)NCC(=O)NCC(=O)N[C@@H](Cc1ccc(N(CCCl)CCCl)cc1)C(=O)N[C@@H](CC(C)C)C(=O)O ({Tyr(Nα,Nα-allyl2)}-GG[Phe(4-N(CH2CH2Cl)2)]L-OH)	–	–	–	–	–	–	–	–	1.1 and 1	1.2	4.2	1.1	IC50 ratio [20]: 0.6; inhibition at 1 µM [21]: 23%; inhibition at 1 µM [22]: 10%
CC(C)CC(NC(=O)C(Cc1ccc(N(CCCl)CCCl)cc1)NC(=O)CNC(=O)CNC(=O)C(Cc1ccc(O)cc1)N(Cc1ccccc1)Cc1ccccc1)C(=O)O (stereo not given) (X1-GG[ξPhe(4-N(CH2CH2Cl)2)][ξL]-OH)	2.4	1	7.7	3	16.2	18.3	10	1.2	–	–	–	–	IC50 ratio [23]: 1.7; IC50 ratio [24]: 0.5; IC50 ratio [25]: 0.4; inhibition [26]: 4.8%; IC50 ratio [27]: 0.4; IC50 ratio [28]: 0.7
